In ChEMBL document CHEMBL5214977, “Discovery and Optimization of Quinoline Analogues as Novel Potent Antivirals against Enterovirus D68” (J Med Chem, 2022):
pEC50: −log10 of the molar value. Calls of active or inactive are those of the source. The rule behind the calls is not given here.

Tests used:
[1] = tested on: enterovirus D68; test: Antiviral activity against Enterovirus D68 infected in human RD cells assessed as inhibition of viral replication at 1 uM incubated for 1.5 hrs by crystal violet staining based plaque formation assay; format: functional, organism-based
Summary of the method: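 Overnight RD monolayers received serially diluted virus stock plus compound for 1.5 h. Supernatant was removed and cells were overlaid with 2× DMEM containing 2% low-melting agarose. At 72 hpi cells were fixed with 4% paraformaldehyde for 4 h at room temperature and stained with 1% crystal violet to count plaques.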

[2] = tested on: enterovirus D68; test: Antiviral activity against Enterovirus D68 infected in human RD cells assessed as inhibition of VP1 expression level incubated for 12 hrs by Hoechst 33342 staining based immunofluorescence assay; format: functional, organism-based; details: dose 0.1-10 µM, DDE = dose-dependent effect
Summary of the method: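 RD cells were infected with EV-D68 at MOI 1 together with compound for 12 h. Cells were fixed in 4% formaldehyde for 30 min and permeabilized in 0.1% Triton X-100 for 30 min, then blocked with 5% bovine serum. Staining used rabbit anti-VP1 with an Alexa-546 secondary and 1 μM Hoechst33342 nuclear stain, imaged by fluorescence microscopy.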

[3] = tested on: enterovirus D68; test: Antiviral activity against Enterovirus D68 infected in human RD cells assessed as inhibition of viral replication at 2 uM treated for 14 hrs by qRT-PCR analysis; format: functional, organism-based
Summary of the method: (§1)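 RD cells grown for 24 h were infected at 0 h with EV-D68 (MOI 0.01), and virus was washed off at 1 hpi. Compound at 2 μM or DMSO was added over set windows (0–1 h, after 1 hpi, or 0–14 h). Supernatants were collected at 14 hpi. Viral RNA copies were measured by qRT-PCR against a copy-number standard curve. Values are mean ± SD.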

[4] = tested on: enterovirus D68; test: Antiviral activity against Enterovirus D68 infected in human RD cells assessed as inhibition of viral replication at 2 uM treated for 1 hr by qRT-PCR analysis; format: functional, organism-based; summary of the method: as §1
[5] = tested on: enterovirus D68; test: Antiviral activity against Enterovirus D68 infected in human RD cells assessed as reduction in thermal inactivation of virus at 55 degreeC at 12.5 uM incubated for 72 hrs by TCID50 assay; format: functional, organism-based
Summary of the method: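 Compound at 12.5 μM or DMSO was incubated with EV-D68 (2 × 10^6 PFU/ml) at 33 °C for 30 min. The mixture was heated for 2 min at temperatures between 37 and 59 °C, then cooled to 4 °C. Residual titre was measured by TCID50 on RD cells: 10-fold virus dilutions, CPE scored after 72 h, Reed–Muench calculation.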

[6] = tested on: enterovirus D68; test: Antiviral activity against Enterovirus D68 infected in human RD cells assessed as inhibition of VP1 expression level incubated for 1.5 hrs by Western blot analysis; format: functional, organism-based; details: dose 0.1-10 µM, DDE = dose-dependent effect
Summary of the method: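 RD cells (8.0 × 10^4 per well) were grown for 24 h, then infected with EV-D68 at MOI 0.01 for 1.5 h with gradient-diluted compound or DMSO. Lysates were made at 12 hpi in RIPA buffer and run on 10% SDS-PAGE. Blots were probed with anti-EV-D68 VP1 and anti-tubulin antibodies, with HRP secondary and ECL detection.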

[7] = AUC (0 to infinity) in Sprague-Dawley rat at 1 mg/kg, iv measured upto 24 hrs by LC-MS/MS analysis; format: ADME, organism-based; design: dose 1 mg/kg, time < 24 hrs, route iv; details: in vivo
Summary of the method: (§2)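 Male SD rats (6–9 or 6–8 weeks old, n = 3 per route) received a single 1 mg/kg iv or 5 mg/kg po dose. The vehicle was 5% DMSO/5% Solutol HS-15/90% water or 5% DMSO/95% HP-β-CD in water. Jugular blood was drawn into heparin at 0.083 (iv only), 0.25, 0.5, 1, 2, 4, 6 and 24 h. Plasma was analysed by LC-MS/MS. Values are mean ± SD.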

[8] = Selectivity index, ratio of CC50 for human RD cells to EC50 for Enterovirus-D68 US/KY/14-18953 infected in human RD cells; format: toxicity, cell-based; details: read-out: Ratio CC50/EC50
Summary of the method: (§3)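 EC50 came from a CPE reduction assay. RD cells (1.5 × 10^4 per well, grown 24 h) were infected with 100 TCID50 of the named strain and given 3-fold dilutions from 0.01 to 200 μM. After 72 h at 37 °C, ATP was read by CellTiter-Glo and normalized to infected and uninfected controls. CC50 came from uninfected cells under the same dilutions, 72 h and ATP readout. SI = CC50/EC50.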

[9] = Cmax in Sprague-Dawley rat at 5 mg/kg, po measured upto 24 hrs by LC-MS/MS analysis; format: ADME, organism-based; design: dose 5 mg/kg, time < 24 hrs, route po; details: in vivo; summary of the method: as §2
[10] = Oral bioavailability in Sprague-Dawley rat at 5 mg/kg measured upto 24 hrs by LC-MS/MS analysis; format: ADME, organism-based; details: in vivo; summary of the method: as §2
[11] = Selectivity index, ratio of CC50 for human RD cells to EC50 for Enterovirus-D68 US/MO/14-18947 infected in human RD cells; format: toxicity, cell-based; details: read-out: Ratio CC50/EC50; summary of the method: as §3
[12] = Tmax in Sprague-Dawley rat at 5 mg/kg, po measured upto 24 hrs by LC-MS/MS analysis; format: ADME, organism-based; details: in vivo; summary of the method: as §2
[13] = Half life in Sprague-Dawley rat at 1 mg/kg, iv measured upto 24 hrs by LC-MS/MS analysis; format: ADME, organism-based; details: in vivo; summary of the method: as §2
[14] = AUC (0 to infinity) in Sprague-Dawley rat at 5 mg/kg, po measured upto 24 hrs by LC-MS/MS analysis; format: ADME, organism-based; design: time < 24 hrs, dose 5 mg/kg, route po; details: in vivo; summary of the method: as §2
[15] = AUC(0 to t) in Sprague-Dawley rat at 1 mg/kg, iv measured upto 24 hrs by LC-MS/MS analysis; format: ADME, organism-based; design: dose 1 mg/kg, time < 24 hrs, route iv; details: in vivo; summary of the method: as §2
[16] = Selectivity index, ratio of CC50 for human RD cells to EC50 for Enterovirus-D68 fermon infected in human RD cells; format: toxicity, cell-based; details: read-out: Ratio CC50/EC50; summary of the method: as §3
[17] = tested on: enterovirus D68; test: Antiviral activity against Enterovirus-D68 US/KY/14-18953 infected in human RD cells assessed as reduction in virus induced cytopathic effect by measuring ATP level incubated for 72 hrs by cell titer-glo luminescent cell viability assay; format: functional, organism-based; details: Enterovirus D, US/KY/14-18953, RD
Summary of the method: (§4)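 RD cells seeded at 1.5 × 10^4/well and grown 24 h, then given 100 TCID50 virus plus compound in 3-fold dilutions (0.01–200 μM). DMSO control. Incubated 37 °C for 72 h; ATP read by CellTiter-Glo luminescence and normalized to uninfected and infected controls. EC50 is the concentration giving 50% CPE reduction. Strains: STL-2014-12, US/KY/14-18953, US/MO/14-18947, Fermon.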

[18] = tested on: enterovirus D68; test: Antiviral activity against Enterovirus-D68 US/MO/14-18947 infected in human RD cells assessed as reduction in virus induced cytopathic effect by measuring ATP level incubated for 72 hrs by cell titer-glo luminescent cell viability assay; format: functional, organism-based; details: Enterovirus D, US/MO/14-18947, RD; summary of the method: as §4
[19] = tested on: enterovirus D68; test: Antiviral activity against Enterovirus-D68 fermon infected in human RD cells assessed as reduction in virus induced cytopathic effect by measuring ATP level incubated for 72 hrs by cell titer-glo luminescent cell viability assay; format: functional, organism-based; details: Enterovirus D; summary of the method: as §4
[20] = tested on: enterovirus D68; test: Antiviral activity against Enterovirus-D68 STL-2014-12 infected in human RD cells assessed as reduction in virus induced cytopathic effect by measuring ATP level incubated for 72 hrs by cell titer-glo luminescent cell viability assay; format: functional, organism-based; summary of the method: as §4
[21] = AUC (0 to t) in Sprague-Dawley rat at 5 mg/kg, po measured upto 24 hrs by LC-MS/MS analysis; format: ADME, organism-based; design: dose 5 mg/kg, time < 24 hrs, route po; details: in vivo; summary of the method: as §2
[22] = Selectivity index, ratio of CC50 for human RD cells to EC50 for Enterovirus-D68 STL-2014-12 infected in human RD cells to; format: toxicity, cell-based; summary of the method: as §3
[23] = Half life in Sprague-Dawley rat at 5 mg/kg, po measured upto 24 hrs by LC-MS/MS analysis; format: ADME, organism-based; details: in vivo; summary of the method: as §2
[24] = C0 in Sprague-Dawley rat at 1 mg/kg, iv measured upto 24 hrs by LC-MS/MS analysis; format: ADME, organism-based; details: in vivo; summary of the method: as §2
[25] = Metabolic stability in human liver microsomes assessed as half life at 1 uM incubated upto 60 mins in presence of NADPH by LC-MS/MS analysis; format: ADME, Microsome; details: 1 h
Summary of the method: (§5)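 Test compound at 1 μM final was incubated at 37 °C with 0.5 mg/mL liver microsomal protein and 1 mM NADPH, alongside a no-NADPH control. Samples were quenched at 0, 5, 15, 30 and 60 min into solution containing verapamil internal standard, then centrifuged and analysed by LC-MS/MS. t1/2 and intrinsic clearance were derived from the extent of metabolism.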

[26] = Metabolic stability in Beagle dog liver microsomes assessed as half life at 1 uM incubated upto 60 mins in presence of NADPH by LC-MS/MS analysis; format: ADME, Canis lupus familiaris, Microsome; details: 1 h; summary of the method: as §5
[27] = tested on: RD; test: Cytotoxicity against human RD cells assessed as inhibition of cell viability by measuring ATP level incubated for 72 hrs by cell titer-glo luminescent cell viability assay; format: functional
Summary of the method: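 Uninfected RD cells seeded at 1.5 × 10^4/well and grown 24 h, then exposed to compound in 3-fold dilutions (0.01–200 μM), with DMSO as cell control. ATP read by CellTiter-Glo luminescence after 72 h; CC50 is the 50% cytotoxic concentration.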

[28] = tested on: enterovirus D68; test: Antiviral activity against Enterovirus D68 infected in human RD cells assessed as increase in viral RNA release temperature at 10 ug/ml incubated for 15 mins by particle release thermal stability assay (reference value: 52 degree C); format: functional; details: dose 10 µg/ml, 0.25 h
[29] = Metabolic stability in rat liver microsomes assessed as half life at 1 uM incubated upto 60 mins in presence of NADPH by LC-MS/MS analysis; format: ADME, Microsome; details: 1 h; summary of the method: as §5
[30] = tested on: enterovirus D68; test: Antiviral activity against Enterovirus-D68 infected in human HeLa cells assessed as reduction in virus induced cytopathic effect incubated for […] by plaque reduction assay; format: functional, organism-based; details: Enterovirus D
[31] = Enterovirus D, STL-2014-12, RD, 72 h

SMILES	Activity [5]	AUC [7] [ng·h/mL]	selectivity ratio [8]	Cmax [9] [ng/mL]	F [10] [%]	selectivity ratio [11]	Tmax [12] [h]	t1/2 [13] [h]	AUC [14] [ng·h/mL]	AUCt [15] [ng·h/mL]	selectivity ratio [16]	pEC50 [17]	pEC50 [18]	pEC50 [19]	AUC [21] [ng·h/mL]	Ratio CC50/EC50 [22]	t1/2 [23] [h]	C0 [24] [ng/mL]	CC50 [27] [nM]	pEC50 [20, 31]	other results
Nc1ccc(-c2ccc3ncc(-c4noc(C(F)(F)F)n4)cc3c2)cc1 [listing 1 of 2 here]	Active	–	–	–	–	–	–	–	–	–	–	–	–	–	–	–	–	–	–	–	Activity [1]: Active; Activity [2]: Dde; Activity [3]: Active; Activity [4]: Active; Activity [6]: Dde
CCc1nc(-c2cnc3ccc(-c4ccc(N)cc4)cc3c2)no1.Cl	–	158	> 159	36.1	6.8	> 159	0.417	0.309	53.8	157	> 185	7.15	7.15	7.22	49.5	> 139	1.06	1370	–	–	pEC50 ([20]; rd): 7.10
Nc1ccc(-c2ccc3ncc(-c4noc(C(F)(F)F)n4)cc3c2)cc1 [listing 2 of 2 here]	–	268	–	108	23.9	–	1	1.92	320	253	–	–	–	–	307	> 50	1.21	637	> 2500	7.30	t1/2 [25]: 2.47 h; t1/2 [26]: 0.288 h; T [28]: 55 °C; t1/2 [29]: 0.683 h
Cc1cc(CCCOc2c(C)cc(-c3noc(C(F)(F)F)n3)cc2C)on1 [PLECONARIL]	Active	–	> 417	–	–	> 156	–	–	–	–	> 333	6.62	6.19	6.52	–	–	–	–	> 200000	6.40	pEC50 [30]: 6.37; selectivity ratio ([22]; RD cells, read-out: Ratio CC50/EC50): > 250
